# A selection: hits, their analogues and other compounds. The true share with any hit is near 4.5%.
# p97 ATPase inh = inhibitors of human p97 ATPase; P55072; recombinant p97 ATPase, Kinase-Glo ATP luminescence, 3 h; inhibition, % at 8 µM; 220,000 tested, 0.42% active; AID 1481; in the data active means inhibition above about 15%;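 further: 0% = DMSO vehicle and 100% = wells lacking enzyme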
# Target sequence (P55072 whole entry, looked up): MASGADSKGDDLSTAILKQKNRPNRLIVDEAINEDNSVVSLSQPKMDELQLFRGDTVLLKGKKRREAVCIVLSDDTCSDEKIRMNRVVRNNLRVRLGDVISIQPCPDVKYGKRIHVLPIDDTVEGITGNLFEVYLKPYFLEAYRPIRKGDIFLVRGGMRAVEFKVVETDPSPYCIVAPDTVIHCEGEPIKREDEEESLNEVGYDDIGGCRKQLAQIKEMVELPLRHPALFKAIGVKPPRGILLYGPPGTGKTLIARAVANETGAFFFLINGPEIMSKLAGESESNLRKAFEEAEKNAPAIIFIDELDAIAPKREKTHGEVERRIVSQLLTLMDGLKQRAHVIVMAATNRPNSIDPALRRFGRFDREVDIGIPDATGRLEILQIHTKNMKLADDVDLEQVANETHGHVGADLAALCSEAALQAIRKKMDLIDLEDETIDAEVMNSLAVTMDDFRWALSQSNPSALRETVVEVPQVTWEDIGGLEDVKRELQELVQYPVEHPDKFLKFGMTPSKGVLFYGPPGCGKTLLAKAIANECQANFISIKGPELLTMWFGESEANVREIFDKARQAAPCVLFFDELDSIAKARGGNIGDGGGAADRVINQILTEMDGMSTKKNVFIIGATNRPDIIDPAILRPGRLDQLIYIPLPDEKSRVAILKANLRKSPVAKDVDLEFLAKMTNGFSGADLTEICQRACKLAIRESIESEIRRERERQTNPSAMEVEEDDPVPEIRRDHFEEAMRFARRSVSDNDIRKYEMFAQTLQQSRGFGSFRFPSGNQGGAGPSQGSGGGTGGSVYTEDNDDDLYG
# CHOP inhibitor = CHOP inhibition in unfolded protein response. CHO-K1 CHOP-promoter luciferase, tunicamycin-induced, 15-18 h. AID 2732. 220,000 tested, 3.8% active. inhibition, % at 10 µM;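 active means compounds that reduced the stress-induced luciferase reporter signal by more than about 70% of percent inhibition, limit read from the data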;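 further: 0% = tunicamycin plus vehicle and 100% = wells without tunicamycin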
# UPR CHOP act = activators of apoptotic arm of unfolded protein response (CHOP); activation, % at 10 µM; AID 449763; 330,000 tested, 0.34% active; CHO-CHOP luciferase reporter, UPR activation, luminescence; percent of tunicamycin response over DMSO baseline;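 active means at 10 µM dose, activation of 40% or more, normalized to positive control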;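 further: 100% = tunicamycin at 10 µg/mL and 0% = DMSO alone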
#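 Dosing – one dose, 10 µM in 0.5% DMSO · System – CHO-CHOP cells, stable luciferase reporter of PERK-eIF2a-CHOP signalling · Input – 500 cells/well · Control set – tunicamycin 10 µg/mL final as positive, DMSO-only wells as negative · Timing – 6 h compound treatment, 37 °C · Measure – % activation vs tunicamycin · Technique – luminescence read with Steady-Glo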
# XBP1 UPR activ = adaptive UPR (XBP1) activation; CHO-XBP1 luciferase reporter, IRE1-XBP1 UPR activation, luminescence; percent of tunicamycin response, DMSO as zero; 330,000 tested, 0.33% active; activation, % at 20 µM; AID 463104;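 active means versus positive control, 20 µM dose yields 30% or more activation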;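 further: 100% = tunicamycin at 10 µg/mL and 0% = DMSO only wells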
#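 Assay system: IRE1-XBP1 luciferase reporter CHO line. Input: 1000 cells/well. Buffer or medium: F12 with 10% serum. Doses: 20 µM, 1% DMSO. Times: overnight seeding at 37 °C, 6 h compound treatment at 37 °C. Technique: Steady-Glo luciferase glow luminescence, 10 min after reagent addition.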
# HCV NS3 hel inh = HCV NS3 helicase inhibition | NS3 helicase DNA unwinding, Cy5 molecular beacon fluorescence | inhibition, % at 10.9 µM | 290,000 tested, 0.56% active;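 active means inhibition above the mean of all tested compounds plus 3 SD, set per campaign, cut at about 35% in these data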;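 further: 0% = DMSO wells and 100% = thioflavine S control wells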
#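 Measured by: Cy5 fluorescence, 0 and 60 min reads / Assay system: NS3 helicase fragment of HCV / Control set: low DMSO, high thioflavine S at 110 µM / Times: 1 h reaction at 25 °C, ATP-initiated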
# PfM18AAP inh = blocks P. falciparum M18 aspartyl aminopeptidase | recombinant PfM18AAP, H-Glu-NHMec fluorogenic cleavage | inhibition, % at 7.35 µM | 290,000 tested, 1.2% active;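 active means inhibition above the campaign mean inhibition over all tested compounds plus 3 SD, cut at about 28% in these data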;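 further: 0% = plate median of test compound wells and 100% = 2 mM ZnCl2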
# * marks the source's active call; other numbers are inactive results; x = no result shown.
SMILES,p97 ATPase inh,CHOP inhibitor,UPR CHOP act,XBP1 UPR activ,HCV NS3 hel inh,PfM18AAP inh
Cc1ccc(C2C(C(=O)O)c3ccccc3C(=O)N2C)c(C)c1 (stereo unspecified),2,-3,0,-2,0,5
CC(=O)Nc1sc2c(c1CN1CCN(c3ccc(F)cc3)CC1)CCCC2,-7,79*,5,-2,-6,-6
CCCn1c(=O)c(C(=O)NNS(=O)(=O)c2ccc(C)cc2)c(O)c2ccccc21,7,90*,0,-1,-1,2
CC(C)c1cc(C(=O)OCC(=O)N2CCN(C(=O)c3ccco3)CC2)c(O)c(C(C)C)c1,x,x,0,-6,6,-14
O=C(Nc1cccc(C(F)(F)F)c1)c1ccccc1NC(=O)C1CCCCC1,6,94*,0,-1,1,-9
CC(C)c1ccc(Nc2nc(Cl)nc(NCc3ccco3)n2)cc1,1,79*,1,3,1,1
Cc1ccc(C(C)C)c(OCCNCc2ccccc2)c1,x,x,-1,0,-57,-13
COc1ccc2cc3c(N)nn(C(=O)c4cccc([N+](=O)[O-])c4)c3nc2c1,3,77*,-1,0,4,-9
CCN(C(=O)CSc1nnc(CNc2cccc(OC)c2)n1C1CCCCC1)C1CCS(=O)(=O)C1 (stereo unspecified),x,x,0,-6,7,-2
O=c1nccc(N/N=C/c2ccccc2O)[nH]1,x,x,2,-2,12,29*
CCOc1ccc(N2C(=O)CC(Sc3nc4ccc(OCC)cc4s3)C2=O)cc1 (stereo unspecified),3,x,17,-14,2,-8
C/C(=N\NC(=O)COc1ccc(C)cc1C(C)C)c1ccc(-n2ccnc2)cc1,3,93*,9,3,2,3
Cc1nnc(SCC(=O)Nc2sc3c(c2C(N)=O)CCCC3)[nH]c1=O,2,-19,0,-1,21,29*
Cc1ccc(S(=O)(=O)CCC(=O)OC(C)c2nnc(-c3cccs3)o2)cc1 (stereo unspecified),x,x,1,-1,x,x
CCCCCCn1c(CN2CCC(C)CC2)nc2c1c(=O)n(C)c(=O)n2C,-6,76*,-1,-4,8,6
CC(C)CN(CCNC(=O)CC1Oc2ccccc2NC1=O)CC(C)C (stereo unspecified),7,72*,0,-1,-11,5
Cc1ccc(N(CC(=O)N/N=C/c2cc(C)n(-c3ccccc3)c2C)S(C)(=O)=O)c(C)c1,2,73*,-1,4,-8,8
Cc1cc(S(=O)(=O)NCC(c2ccccc2)c2ccccc2)ccc1-n1cnnn1,-1,70*,-1,-4,-10,5
COc1cccc(C(=O)NCc2n[nH]c(=S)n2-c2cccc(C)c2)c1,1,9,1,-1,-2,7
COC(=O)CSc1nnc(-c2sc3ccccc3c2Cl)o1,-5,70*,-6,-3,2,-7
Cc1cc(Cl)c(S(=O)(=O)N2CCSCC2)cc1OCC(=O)NC1CCCCC1,0,69,-1,-2,-3,-4
Cn1c(CNC(=O)c2ccccc2F)nnc1SCCOc1ccccc1,1,13,-1,-1,-1,0
Cc1ccccc1-c1nc(CN2CCC(C(=O)NCCC3=CCCCC3)CC2)c(C)o1,0,71*,2,-1,-51,-7
COc1ccccc1NS(=O)(=O)c1cccc(C(=O)NNC(=O)c2ccc(O)c(Cl)c2)c1,x,x,0,-3,x,x
O=[N+]([O-])c1cccc(-n2cc3ccc([N+](=O)[O-])cc3n2)c1,x,x,4,1,x,x
SMILES,p97 ATPase inh,CHOP inhibitor,UPR CHOP act,XBP1 UPR activ,HCV NS3 hel inh,PfM18AAP inh
CC1(C)CC(=O)c2c(O)cc(OCC(=O)N3CCN(c4ccccc4)CC3)cc2O1,x,x,-2,-4,11,6
Cc1cc(C)c(S(=O)(=O)c2ccccc2C)c(OCC(C)(C)C)n1,-5,75*,2,-3,-3,-10
O=C(Nc1cnccn1)Nc1ccc(Cl)cc1Cl,2,78*,2,4,-13,4
COc1cccc(/C=N/Nc2snc(SC)c2C#N)c1,-2,81*,4,2,9,4
Cc1sc(NC(=O)c2oc3ccccc3c2C)c(C#N)c1C,3,15,2,0,6,6
Cc1ccccc1NC(=O)COC(=O)CCC(=O)c1cccs1,x,x,0,-2,x,x
O=C1OC(/C(=C\Nc2cc(Cl)ccc2O)[N+](=O)[O-])c2ccccc21 (stereo unspecified),5,9,0,3,24,41*
Cc1nc(N(C)C)c2sc(=S)n(C)c2n1,5,14,0,3,2,0
C=CCN(Cc1nc(-c2ccccc2)no1)C(=O)c1ccc2c(c1)OCO2,x,x,-2,-5,-7,-3
CC1=NN=C(c2ccccc2)C(c2c[nH]c3ccccc23)N1O (stereo unspecified),6,-29,2,-1,-10,6
COc1ccc([C@H]2CC(=O)C=C(c3ccc4c(c3)sc3ccccc34)C2)cc1,x,x,3,-2,x,x
C=CCO/N=C(/C)c1c(O)c(CC)c(-c2ccccc2)n(-c2ccccc2)c1=O,0,72*,0,-2,-7,1
O=C(COc1ccccc1[N+](=O)[O-])OCC(=O)c1ccc(Br)s1,x,x,1,3,x,x
CCCN(CC(=O)Nc1cc(Cl)cc(Cl)c1)CC(=O)Nc1ccc(F)c(F)c1F,-5,76*,3,-2,-19,-2
c1ccc(Nc2nc(-c3ccccn3)cs2)cc1,-3,-99,4,1,9,-3
COc1ccc(CCC(C)Nc2cccc(C)c2)cc1 (stereo unspecified),-9,82*,2,-2,0,8
O=C(O)c1cc(O)c2c(c1)C(=O)c1cccc(O)c1C2=O,12,-34,1,-6,16,28*
O=C(Nc1cccnc1)c1sc2cccc(F)c2c1Cl,-2,39,2,1,1,4
Cc1cccc(C)c1NC(=O)CSc1nc2ccccc2c(=O)[nH]1,3,71*,4,-2,5,-1
Cc1ccc(OCC(=O)NNC(=O)CCc2ccccc2)c(Br)c1,x,x,-1,-1,0,4
C=CCNC(=O)/C(C#N)=C/c1c(N2CCN(c3ccc(OC)cc3)CC2)nc2c(C)cccn2c1=O,x,x,0,-4,14,8
CCc1c(C)nc2ncnn2c1NCCc1ccc(Cl)cc1,2,71*,1,3,6,-1
COc1ccccc1NS(=O)(=O)c1ccc(C(=O)N2CCN(c3ccccc3)CC2)cc1,x,x,0,-4,x,x
O=C(O)C(Cc1ccccc1)N1C(=O)/C(=C/c2ccccc2)SC1=S (stereo unspecified),3,4,2,1,17,2
Cc1cc(C(=O)Nc2sc(C)c(C)c2C#N)c(C)o1,5,75*,0,2,17,6

# Compound activity deposited in PubChem by several laboratories.
